pIC50: −log10 of the molar value.

One experiment deals with Human immunodeficiency virus 1. Put plainly: In vitro inhibitory concentration against HIV-1 Y181C mutant strain. Type of experiment: functional, organism-based.
Conditions: not given
The gist of the method: (§1)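 MT4 human T-lymphoblastoid cells, grown in RPMI 1640 with 10% fetal calf serum and antibiotics at 37 °C under 5% CO2. Mutant HIV-1 strains were added at 200 CCID50/well with 30 000 cells/well across a compound concentration range. After 5 days at 37 °C, viability was read by MTT colorimetry. EC50 is the concentration giving 50% infection relative to the drug-free control.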
Take `CCc1c(C)[nH]c(=O)c(N(C)CCOC)c1Cc1cccc(C)c1`: the negative-log IC50 (pIC50) is 6.10.
In turn, `CCc1c(C)[nH]c(=O)c(N(C)CC)c1Cc1cc(C)cc(C)c1` had a pIC50 of 6.50.
The molecule `CCc1c(C)[nH]c(=O)c(N(C)CC)c1Cc1cccc(/C=C/C#N)c1` gave a negative logarithm of the IC50 (pIC50) of 7.49.

The subject of another experiment is Human immunodeficiency virus 1. Kind of experiment: In vitro inhibitory concentration value against HIV K103N and Y181C mutant strain. Type of experiment: functional, organism-based.
Conditions: not given
The gist of the method:
as §1
`CCc1c(C)[nH]c(=O)c(N(C)CCOC)c1Cc1cccc(C)c1` had a pIC50 of 5.00.
Regarding `CCc1c(C)[nH]c(=O)c(N(C)CC)c1Cc1cc(C)cc(C)c1`, the pIC50 is 5.51.
`CCc1c(C)[nH]c(=O)c(N(C)CC)c1Cc1cccc(/C=C/C#N)c1` showed a pIC50 of 6.70.

A further experiment deals with Human immunodeficiency virus 1. Kind of experiment: In vitro inhibitory concentration against HIV L100I and K103N mutant strain. Type of experiment: functional, organism-based.
Conditions: not given
The gist of the method: as §1
In turn, `CCc1c(C)[nH]c(=O)c(N(C)CCOC)c1Cc1cccc(C)c1` gave a pIC50 of 6.10.
Regarding `CCc1c(C)[nH]c(=O)c(N(C)CC)c1Cc1cc(C)cc(C)c1`, the pIC50 is 6.22.
`CCc1c(C)[nH]c(=O)c(N(C)CC)c1Cc1cccc(/C=C/C#N)c1` gave a pIC50 of 6.70.

For another experiment, the system named is Human immunodeficiency virus 1. Kind of experiment: Selective index value (ratio of CC50 to IC50 value)against HIV LAI cell line. Type of experiment: functional.
Conditions: not given
The gist of the method: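 Ratio of CC50 to IC50 against LAI. CC50 came from mock-infected MT4 cultures (30 000 cells/well) given the same compound concentration range, run in parallel with LAI-infected cultures (200 CCID50/well). Incubation was 5 days at 37 °C in 5% CO2, with MTT viability read-out.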
As for `CCc1c(C)[nH]c(=O)c(N(C)CCOC)c1Cc1cccc(C)c1`, the SI stood at 10000.
On the same count and under the same terms, with `CCc1c(C)[nH]c(=O)c(N(C)CC)c1Cc1cc(C)cc(C)c1` the figure was 3980; with `CCc1c(C)[nH]c(=O)c(N(C)CC)c1Cc1cccc(/C=C/C#N)c1`, 10000.

The next experiment deals with Human immunodeficiency virus 1. Kind of experiment: In vitro inhibitory concentration against HIV F227L and V106A mutant strain.
Conditions: not given
Type of experiment: functional, organism-based. The gist of the method: as §1
`CCc1c(C)[nH]c(=O)c(N(C)CCOC)c1Cc1cccc(C)c1`: the negative-log IC50 (pIC50) is 5.40.
Molecule `CCc1c(C)[nH]c(=O)c(N(C)CC)c1Cc1cccc(/C=C/C#N)c1` gave a pIC50 of 5.50.

Another experiment concerns Human immunodeficiency virus 1. Put plainly: In vitro inhibitory concentration against HIV K101E and K103N mutant strain. Type of experiment: functional, organism-based.
Conditions: not given
The method in brief:
as §1
`CCc1c(C)[nH]c(=O)c(N(C)CCOC)c1Cc1cccc(C)c1` gave a pIC50 of 7.00.
On the same count and under the same terms, under `CCc1c(C)[nH]c(=O)c(N(C)CC)c1Cc1cc(C)cc(C)c1` stands 6.86; under `CCc1c(C)[nH]c(=O)c(N(C)CC)c1Cc1cccc(/C=C/C#N)c1`, 6.80.

The next experiment relates to Human immunodeficiency virus 1. Put plainly: In vitro inhibitory concentration against HIV E138K mutant strain. Type of experiment: functional, organism-based.
Conditions: not given
The gist of the method: as §1
Take `CCc1c(C)[nH]c(=O)c(N(C)CCOC)c1Cc1cccc(C)c1`: the negative-log IC50 (pIC50) is 8.10.
Consider `CCc1c(C)[nH]c(=O)c(N(C)CC)c1Cc1cc(C)cc(C)c1`, for which the negative logarithm of the IC50 (pIC50) was 7.20.
On the same count and under the same terms, under `CCc1c(C)[nH]c(=O)c(N(C)CC)c1Cc1cccc(/C=C/C#N)c1` stands 8.22.

The test system of another experiment is Human immunodeficiency virus 1. Put plainly: In vitro inhibitory concentration against HIV F227C mutant strain. Type of experiment: functional, organism-based.
Conditions: not given
The gist of the method:
as §1
`CCc1c(C)[nH]c(=O)c(N(C)CCOC)c1Cc1cccc(C)c1` showed a negative-log IC50 (pIC50) of 6.10.
The same measure, in the same setting: with `CCc1c(C)[nH]c(=O)c(N(C)CC)c1Cc1cc(C)cc(C)c1` the figure was 5.95; with `CCc1c(C)[nH]c(=O)c(N(C)CC)c1Cc1cccc(/C=C/C#N)c1`, 6.10.

The next experiment relates to Human immunodeficiency virus 1. Put plainly: In vitro inhibitory concentration against HIV G190A mutant strain. Type of experiment: functional, organism-based.
Conditions: not given
The gist of the method:
as §1
With `CCc1c(C)[nH]c(=O)c(N(C)CCOC)c1Cc1cccc(C)c1`, the pIC50 was 7.00.
On the same count and under the same terms, under `CCc1c(C)[nH]c(=O)c(N(C)CC)c1Cc1cc(C)cc(C)c1` stands 7.20; under `CCc1c(C)[nH]c(=O)c(N(C)CC)c1Cc1cccc(/C=C/C#N)c1`, 8.00.

For another experiment, the system named is Human immunodeficiency virus 1. Kind of experiment: In vitro inhibitory concentration against HIV G190S mutant strain.
Conditions: not given
Type of experiment: functional, organism-based. The gist of the method:
as §1
In the case of `CCc1c(C)[nH]c(=O)c(N(C)CCOC)c1Cc1cccc(C)c1`, the negative logarithm of the IC50 (pIC50) is 7.41.
Take `CCc1c(C)[nH]c(=O)c(N(C)CC)c1Cc1cc(C)cc(C)c1`: the pIC50 is 6.50.
On to `CCc1c(C)[nH]c(=O)c(N(C)CC)c1Cc1cccc(/C=C/C#N)c1`, for which the negative logarithm of the IC50 (pIC50) was 6.90.

The subject of the next experiment is Human immunodeficiency virus 1. Put plainly: In vitro inhibitory concentration against HIV K101E mutant strain. Type of experiment: functional, organism-based.
Conditions: not given
The method in brief:
as §1
Turning to `CCc1c(C)[nH]c(=O)c(N(C)CCOC)c1Cc1cccc(C)c1`, the pIC50 is 7.80.
Still for that read-out and setting: under `CCc1c(C)[nH]c(=O)c(N(C)CC)c1Cc1cc(C)cc(C)c1` stands 7.10; under `CCc1c(C)[nH]c(=O)c(N(C)CC)c1Cc1cccc(/C=C/C#N)c1`, 8.22.

For a further experiment, the system named is Human immunodeficiency virus 1. Kind of experiment: In vitro inhibitory concentration against HIV K103N mutant strain. Type of experiment: functional, organism-based.
Conditions: not given
The method in brief: as §1
The molecule `CCc1c(C)[nH]c(=O)c(N(C)CCOC)c1Cc1cccc(C)c1` had a pIC50 of 7.10.
With `CCc1c(C)[nH]c(=O)c(N(C)CC)c1Cc1cc(C)cc(C)c1`, the pIC50 is 7.10.
In turn, `CCc1c(C)[nH]c(=O)c(N(C)CC)c1Cc1cccc(/C=C/C#N)c1` showed a negative-log IC50 (pIC50) of 8.22.

The next experiment deals with Human immunodeficiency virus 1. Kind of experiment: In vitro inhibitory concentration against HIV L100I mutant strain.
Conditions: not given
Type of experiment: functional, organism-based. The method in brief: as §1
Regarding `CCc1c(C)[nH]c(=O)c(N(C)CCOC)c1Cc1cccc(C)c1`, the negative logarithm of the IC50 (pIC50) is 8.22.
On to `CCc1c(C)[nH]c(=O)c(N(C)CC)c1Cc1cc(C)cc(C)c1`, for which the pIC50 was 7.20.
On to `CCc1c(C)[nH]c(=O)c(N(C)CC)c1Cc1cccc(/C=C/C#N)c1`, for which the pIC50 was 8.00.

The next experiment has as its system Human immunodeficiency virus 1. Put plainly: In vitro inhibitory concentration against HIV V106A mutant strain.
Conditions: not given
Type of experiment: functional, organism-based. The gist of the method:
as §1
For `CCc1c(C)[nH]c(=O)c(N(C)CCOC)c1Cc1cccc(C)c1`, the pIC50 is 7.20.
As for `CCc1c(C)[nH]c(=O)c(N(C)CC)c1Cc1cc(C)cc(C)c1`, the pIC50 is 6.50.
Still for that read-out and setting: under `CCc1c(C)[nH]c(=O)c(N(C)CC)c1Cc1cccc(/C=C/C#N)c1` stands 8.10.

Another experiment concerns Human immunodeficiency virus 1. Put plainly: In vitro inhibitory concentration against HIV V179E mutant strain. Type of experiment: functional, organism-based.
Conditions: not given
The method in brief:
as §1
On to `CCc1c(C)[nH]c(=O)c(N(C)CCOC)c1Cc1cccc(C)c1`, for which the negative logarithm of the IC50 (pIC50) is 8.40.
The same measure, in the same setting: with `CCc1c(C)[nH]c(=O)c(N(C)CC)c1Cc1cc(C)cc(C)c1` the figure was 7.49; with `CCc1c(C)[nH]c(=O)c(N(C)CC)c1Cc1cccc(/C=C/C#N)c1`, 8.70.

For another experiment, the system named is Human immunodeficiency virus 1. Put plainly: In vitro inhibitory concentration against HIV Y188L mutant strain. Type of experiment: functional, organism-based.
Conditions: not given
The method in brief: as §1
As to `CCc1c(C)[nH]c(=O)c(N(C)CCOC)c1Cc1cccc(C)c1`, the negative logarithm of the IC50 (pIC50) is 6.40.
In the case of `CCc1c(C)[nH]c(=O)c(N(C)CC)c1Cc1cc(C)cc(C)c1`, the pIC50 was 5.90.
`CCc1c(C)[nH]c(=O)c(N(C)CC)c1Cc1cccc(/C=C/C#N)c1` showed a pIC50 of 6.60.

The test system of a further experiment is Human immunodeficiency virus 1. Put plainly: In vitro inhibitory concentration against HIV LAI cell line. Type of experiment: functional, organism-based. The following applies: Human immunodeficiency virus 1, LAI. The gist of the method:
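HIV-1 LAI was added at 200 CCID50/well to MT4 human T-lymphoblastoid cells (30 000 cells/well) across a concentration range of compound. Cells were grown in RPMI 1640 with 10% fetal calf serum and antibiotics. After 5 days at 37 °C in 5% CO2, cell viability was read by MTT colorimetry. EC50 was the concentration giving 50% infection versus the drug-free control.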
The molecule `CCc1c(C)[nH]c(=O)c(N(C)CCOC)c1Cc1cccc(C)c1` gave a pIC50 of 9.00.
With `CCc1c(C)[nH]c(=O)c(N(C)CC)c1Cc1cc(C)cc(C)c1`, the pIC50 is 8.10.
In turn, `CCc1c(C)[nH]c(=O)c(N(C)CC)c1Cc1cccc(/C=C/C#N)c1` had a negative-log IC50 (pIC50) of 9.00.

(Values after ChEMBL document CHEMBL1145200, “4-Benzyl and 4-benzoyl-3-dimethylaminopyridin-2(1H)-ones: in vitro evaluation of new C-3-amino-substituted and C-5,6-alkyl-substituted analogues against clinically important HIV mutant strains” (J Med Chem, 2005).)
